OXTR potentiate: human OXTR potentiation; P30559; CHO-OTR cells, Fluo-8 calcium fluorescence, potentiator mode; 0% = oxytocin EC15, 100% = EC100; activation, % at 3 µM; hit rate 0.061% among 320,000;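 active = activation above that plate's cutoff, the mean activation of tested compounds plus 3 SD, cut at about 6.6% in these data, passing the limit was not always enough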;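 note: 100% uses oxytocin at 75 nM as the full agonist control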
Target sequence (P30559 whole entry, looked up): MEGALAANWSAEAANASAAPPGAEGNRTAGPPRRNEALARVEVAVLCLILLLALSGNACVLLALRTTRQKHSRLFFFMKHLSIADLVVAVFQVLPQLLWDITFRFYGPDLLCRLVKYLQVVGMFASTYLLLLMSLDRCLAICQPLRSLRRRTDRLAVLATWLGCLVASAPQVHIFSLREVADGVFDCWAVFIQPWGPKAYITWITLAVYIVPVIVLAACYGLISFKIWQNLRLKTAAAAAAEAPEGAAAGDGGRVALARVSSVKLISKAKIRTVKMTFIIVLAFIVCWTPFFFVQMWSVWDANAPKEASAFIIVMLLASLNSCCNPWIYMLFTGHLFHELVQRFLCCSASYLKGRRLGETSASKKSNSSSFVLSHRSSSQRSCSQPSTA
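Material: human OTR in CHO cells. Compound: 3.0 µM, one dose. Timing: compound 6 min at room temperature before oxytocin, 100 s read. Evaluation: % activation of max/min ratio relative to oxytocin controls. Replication: single well per compound, singlicate. Signal: Fluo-8 calcium dye fluorescence.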
TAAR1 antagonist: human TAAR1 antagonism; inhibition, % at 3 µM; CHO RD-HGA16 TAAR1, Fluo-8 calcium fluorescence, antagonist; AID 624466; hit rate 1.5% among 360,000; Q96RJ0;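 active = inhibition above a per-plate cutoff, the mean inhibition of test compounds on that plate plus 3 SD, cut at about 49% in these data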;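 note: 0% = DMSO plus EC80 beta-PEA response and 100% = DMSO alone without agonist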
Target sequence (Q96RJ0 whole entry, looked up): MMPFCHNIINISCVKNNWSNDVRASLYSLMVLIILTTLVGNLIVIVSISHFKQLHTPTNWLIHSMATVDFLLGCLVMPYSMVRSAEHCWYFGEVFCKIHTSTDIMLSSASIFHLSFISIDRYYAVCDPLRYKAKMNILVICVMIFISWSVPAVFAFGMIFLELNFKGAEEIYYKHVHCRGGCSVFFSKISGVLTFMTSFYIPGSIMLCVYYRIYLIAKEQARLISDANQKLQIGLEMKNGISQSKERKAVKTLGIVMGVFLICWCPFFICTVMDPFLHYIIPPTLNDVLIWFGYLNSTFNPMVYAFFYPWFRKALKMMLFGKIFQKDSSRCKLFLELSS
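System: RD-HGA16 CHO cells with stable hTAAR1 and Gα16 | Probe or stimulus: EC80 β-phenethylamine stimulus | Dosing: 3 µM, single point | Times: Dye loading 75 min at 37 °C, then 30 min room temperature | Measured by: Fluo-8 calcium-sensitive fluorescence | Read-out basis: % inhibition of agonist calcium response | Replicates: n of 1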
V1R ag counter: counter-screen for oxytocin receptor agonists: human V1a receptor agonists | CHO-V1R cells, Fluo-8 calcium fluorescence, agonist mode; 0% DMSO, 100% 3 nM vasopressin | P37288 | hit rate 0.25% among 320,000 | activation, % at 3 µM;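 active = activation above the mean activation of all tested compounds plus 3 SD, per screening run, cut at about 20% in these data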;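 note: signal is peak over basal fluorescence ratio across a 100 second FLIPR read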
OXTR ag: activates the human oxytocin receptor | P30559 | hit rate 0.32% among 320,000 | CHO-OTR cells, Fluo-8 calcium fluorescence; normalized: DMSO 0%, oxytocin 100% | activation, % at 3 µM | AID 2435;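 active = activation above the mean of all tested compounds plus 3 SD, cutoff set per screening run, cut at about 20% in these data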;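 note: peak over basal fluorescence ratio from a 100 s FLIPR kinetic read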
TAAR1 agonist: human TAAR1 agonism. activation, % at 3 µM. CHO RD-HGA16 TAAR1, Fluo-8 calcium fluorescence; vehicle wells 0%, saturating PEA agonist 100%. Q96RJ0. hit rate 0.99% among 360,000;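 active = activation above the mean activation of all test compounds in the run plus 3 SD, cut at about 38% in these data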
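Repeats: no replicates (n 1) | Material: CHO-derived RD-HGA16 cells with stable Gα16 and human TAAR1 | Technique: Kinetic Fluo-8 calcium fluorescence | Schedule: 17-24 h seeding, 75 min 37 °C dye, 30 min RT | Evaluation: % activation from peak over basal fluorescence ratio, DMSO-to-PEA scaled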
TAAR1 ag confirm: confirmation of human TAAR1 agonists; shares compounds with TAAR1 agonist; CHO RD-HGA16 TAAR1, Fluo-8 calcium fluorescence; scaled: DMSO 0%, maximal phenethylamine 100%; activation, % at 3 µM; hit rate 82% among 2,400;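 active = activation above a cutoff set at the run's mean compound activation plus 3 SD, cut at about 39% in these data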
Ga16 ag counter: nonselective agonist in parental cells, TAAR1 agonist counter-screen | AID 651787 | shares compounds with TAAR1 agonist | hit rate 50% among 2,400 | CHO-Ga16 parental, Fluo-8 calcium fluorescence; normalized to maximal ATP response, DMSO zero | activation, % at 3 µM;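 active = activation above the run cutoff, the mean activation over all tested wells plus 3 SD, cut at about 12% in these data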;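 note: 0% = DMSO wells and 100% = maximal ATP response on the peak over basal ratio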
TAAR1 desensitize: counter-screen for human TAAR1 agonists: agonists that desensitize TAAR1. shares compounds with TAAR1 agonist. CHO RD-HGA16 hTAAR1, Fluo-8 calcium, beta-PEA response inhibition. inhibition, % at 3 µM. hit rate 46% among 2,400. AID 651951;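 active = inhibition above the run cutoff, the mean inhibition of all test compounds plus 3 SD, cut at about 49% in these data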;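 note: beta-PEA stimulus applied at its EC80; loss of beta-PEA calcium signal after compound pretreatment read as receptor desensitization; 0% = DMSO with beta-PEA at EC80 and 100% = DMSO alone without agonist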
Ga16 nonsel ant: counter-screen for TAAR1 agonists: nonselective Ga16 antagonists; AID 651952; CHO-Ga16 ATP-induced calcium, Fluo-8 fluorescence; shares compounds with TAAR1 agonist; inhibition, % at 3 µM; hit rate 39% among 2,400;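 active = inhibition above the plate's mean compound inhibition plus 3 SD, computed per plate, cut at about 22% in these data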;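 note: 0% = EC80 ATP with DMSO and 100% = DMSO wells without ATP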
* marks the source's active call; other numbers are inactive results; x = no result given. Only some compounds are listed: those with a hit (about 2.3% of all), similar ones and a draw of the others.

SMILES | OXTR potentiate | TAAR1 antagonist | V1R ag counter | OXTR ag | TAAR1 agonist | TAAR1 ag confirm | Ga16 ag counter | TAAR1 desensitize | Ga16 nonsel ant
CCc1ncn(CCc2ccccc2OC)c1C(C)C | x | 29 | x | x | 53* | 63* | 1 | 34 | 7
O=C(CC1CCCC1)N[C@@H](Cc1cccnc1)C(=O)N1CCC[C@H]1C(=O)NCCc1ccccc1Cl | x | 78* | x | x | 70* | 87* | 13* | 90* | 5
COc1cccc(-c2nc(CS(=O)(=O)CC(=O)N3CCc4ccccc4C3)c(C)o2)c1 | -9 | 1 | 2 | -1 | 67* | 87* | 3 | 43 | 9
COc1ccc(C2c3[nH]c4ccccc4c3C[C@H]3C(=O)N(CCCO)CC(=O)N23)cc1OC (stereo partly specified) | 0 | -2 | 0 | -1 | 3 | x | x | x | x
COc1cccc(/C=C/C(=O)c2ccc3c(c2)OCCO3)c1OC | -10 | 11 | 1 | -1 | 2 | x | x | x | x
CS(=O)(=O)N(CC(=O)N1CCc2ccccc2C1)c1cccc([N+](=O)[O-])c1 | -4 | -2 | 1 | 0 | 60* | 54* | 2 | 13 | 11
COc1ccc(C(=O)NNC(=S)NC(=O)c2ccc(Br)o2)cc1OC | 0 | 11 | 5 | 3 | 50* | 21 | 13* | 12 | 9
Fc1ccccc1C1CCN(Cc2nc(CC3CC3)no2)C1 (stereo unspecified) | -2 | -8 | -1 | -1 | 48* | 62* | 3 | -3 | 2
O=C(CCCN1C(=O)c2ccccc2C1=O)N1CCc2ccccc2C1 | -2 | 21 | -1 | -2 | 69* | 83* | 0 | 46 | 11
Nc1c(Cl)cc(C2=NCCn3c2c2ccc(C(F)(F)F)cc2[n+]3[O-])cc1Cl | 4 | 16 | -1 | 0 | 7 | x | x | x | x
COc1cccc(-c2c(C(=O)N/N=C/c3ccoc3)nnn2-c2nonc2N)c1 | -7 | -13 | 11 | 17 | 72* | 129* | 76* | 40 | 14
CCOC(=O)C1=C(C)NC(C)=C(C(=O)OCC)C1c1ccncc1 | x | -35 | x | x | 0 | x | x | x | x
N/C(Cc1cccc2ccccc12)=N\OC(=O)COc1ccccc1 | 1 | 9 | 1 | -1 | 54* | 61* | 5 | 9 | 5
O=C(NCc1ccccc1)C(c1cccc2ccccc12)n1c(=O)c(-c2ccccc2)nc2ccccc21 (stereo unspecified) | x | 3 | x | x | 0 | x | x | x | x
COc1ccccc1NC(=O)N1CCCC(CNC(=O)c2ccccc2Cl)C1 (stereo unspecified) | -11 | -9 | 1 | 0 | 1 | x | x | x | x
CN1CCN(C2=Cc3ccccc3Sc3cc(F)c(Cl)cc32)CC1 | -8 | 2 | 2 | 0 | 46* | 38* | 16* | 19 | 24*
CCc1ccc(N2CN(CCc3ccccc3)CNC2=S)cc1 | -8 | 59* | 0 | 0 | 95* | 83* | 2 | 68* | 0
Cc1ccc(C)c(N/C(N)=N/c2nc(C)cc(C)n2)c1 | -18 | 98* | 26* | 21* | 116* | 105* | 67* | 99* | 76*
CC(O)[C@H]1CNCCN1CCc1cccc(F)c1 (stereo partly specified) | -1 | 5 | 2 | 0 | 74* | 67* | 0 | 10 | 6
COc1cc(NC(=O)CN(C)S(=O)(=O)c2ccc3c(c2)CC(C)N3C(C)=O)cc(OC)c1 (stereo unspecified) | -11 | 17 | 8 | 5 | 8 | x | x | x | x
COc1cc(C=NCC2OCCc3ccccc32)cc(OC)c1 (stereo unspecified) | -2 | x | 1 | 1 | x | x | 0 | x | 9
COc1ccc(C)cc1S(=O)(=O)NCC(c1ccco1)N1CCc2ccccc2C1 (stereo unspecified) | -10 | -15 | -2 | -2 | 42* | 62* | 1 | 19 | 10
COc1ccc(S(=O)(=O)N2CC(O)C[C@H]2C(=O)OCC(=O)N2CCCCCC2)cc1 (stereo partly specified) | -4 | 3 | 0 | 0 | 6 | x | x | x | x
Oc1ccc(C2CNCc3sccc32)cc1O (stereo unspecified) | -2 | 78* | 1 | 1 | 92* | 105* | 6 | 95* | 5
CC(CNC(=O)c1ccccc1[N+](=O)[O-])NC(=O)c1ccccc1[N+](=O)[O-] (stereo unspecified) | -7 | 14 | 0 | 0 | -1 | x | x | x | x
SMILES | OXTR potentiate | TAAR1 antagonist | V1R ag counter | OXTR ag | TAAR1 agonist | TAAR1 ag confirm | Ga16 ag counter | TAAR1 desensitize | Ga16 nonsel ant
COc1ccccc1NC(=O)C1=C(C)NC(=O)NC1c1cccs1 (stereo unspecified) | 0 | 5 | 0 | 0 | 9 | x | x | x | x
CN(CC(=O)Nc1cc(Cl)ccc1C#N)C1CCS(=O)(=O)C1 (stereo unspecified) | -10 | 5 | 1 | 0 | 1 | x | x | x | x
O=C(C1=C(O)C(=O)N(CCc2ccccc2)C1c1ccncc1)c1cc2ccccc2o1 (stereo unspecified) | -14 | 2 | 1 | 1 | 44* | 54* | 1 | 1 | 4
COc1cccc(C(=O)N[C@@H](Cc2cccnc2)C(=O)N2CCC[C@H]2C(=O)NCCc2ccccc2Cl)c1 | x | 71* | x | x | 67* | 83* | 9 | 93* | 10
Cc1nc2sc(C(c3ccco3)N3CCN(c4ccccc4F)CC3)c(O)n2n1 (stereo unspecified) | -5 | -2 | 1 | 1 | 20 | x | x | x | x
Cc1ccc(-c2nc(CSCC(=O)N3CCN(c4ccccn4)CC3)c(C)o2)cc1 | -9 | 37 | 8 | 11 | 3 | x | x | x | x
O=C(O)c1ccc(NC(=S)NC(=O)c2ccc3ccccc3c2)cc1 | -4 | 12 | 5 | 4 | 47* | 40* | 32* | 26 | 26*
Cc1ccc(NC2=NCC(=O)N2CCc2ccccc2)cc1C | -8 | -3 | 1 | 0 | 47* | 59* | 7 | 26 | 10
Cc1ccccc1-n1c(C)cc(/C=C(\C#N)C(=O)NCC2CCCO2)c1C (stereo unspecified) | -14 | 8 | 2 | -2 | 2 | x | x | x | x
O=c1[nH]ncc(N/N=C\c2cccs2)c1Cl | -10 | x | 0 | 0 | x | x | 3 | x | 7
Cc1cc(Br)cc2c1NC(=O)C2(c1c(C)n(C)n(-c2ccccc2)c1=O)c1c(C)n(C)n(-c2ccccc2)c1=O | -9 | -35 | -1 | -1 | 7 | x | x | x | x
COc1ccccc1CNc1ncnc2nc[nH]c12 | -6 | 1 | 2 | 1 | 1 | x | x | x | x
CN(CC(=O)Nc1cccc(F)c1)C(=O)C1CC(=O)N(Cc2ccccc2)C1 (stereo unspecified) | -7 | 2 | 0 | -1 | 0 | x | x | x | x
COc1ccc(C(=O)NCC(c2ccco2)N(C)C)cc1S(=O)(=O)NCc1ccc(Cl)cc1 (stereo unspecified) | 1 | -5 | 0 | 1 | 0 | x | x | x | x
c1ccc(C2(CN3CCNC[C@H]3Cc3cccc4ccccc34)CC2)cc1 | -7 | 2 | 2 | 8 | 44* | 47* | 19* | 24 | 26*

Screening data as filed in PubChem BioAssay.
